Compound activity from PubChem BioAssay.
NPY-Y1 antag – antagonists of human neuropeptide Y receptor Y1; P25929; HEK293-CNG Y1 cells, membrane potential fluorescence; NPY at EC95, then isoproterenol; inhibition, % at 3.6 µM; 1% of 200,000 active;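 active = inhibition above the campaign mean inhibition of all tested compounds plus 3 SD, cut at about 20% in these data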;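 note: 0% = DMSO wells given NPY plus isoproterenol and 100% = isoproterenol alone without NPY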
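Material: HEK293 Y1/CNG channel cell line | Also added: NPY (25 nM), isoproterenol (1 µM), Ro 20-1724 (25 µM) | Compound: One concentration, 3.6 µM, in 0.4% DMSO | Schedule: 3 h dye uptake, 1 h room-temperature compound, 45 min post-isoproterenol | Signal: Membrane-potential fluorescent dye readout | Read-out: % inhibition of NPY effect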
S1P4 ag – human S1P4 receptor agonism; 0.35% of 220,000 active; activation, % at 4.98 µM; S1P4-expressing cell line, agonist reporter assay; in the data active = activation above about 11%;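 note: 0% = DMSO vehicle and 100% = reference agonist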
Target sequence (O95977 whole entry, looked up): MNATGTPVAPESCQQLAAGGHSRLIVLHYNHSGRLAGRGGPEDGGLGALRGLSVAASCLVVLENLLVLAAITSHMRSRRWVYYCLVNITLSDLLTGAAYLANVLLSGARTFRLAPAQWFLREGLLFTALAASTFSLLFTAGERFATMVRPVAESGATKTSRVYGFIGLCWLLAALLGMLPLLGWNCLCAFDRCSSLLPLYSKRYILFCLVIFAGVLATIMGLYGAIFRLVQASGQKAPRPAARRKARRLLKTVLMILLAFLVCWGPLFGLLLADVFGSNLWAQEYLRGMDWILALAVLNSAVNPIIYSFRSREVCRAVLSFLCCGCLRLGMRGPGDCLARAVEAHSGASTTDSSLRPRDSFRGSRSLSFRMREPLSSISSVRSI
S1P4 antag – antagonists of human S1P4 receptor. 0.26% of 220,000 active. inhibition, % at 4.98 µM. O95977. AID 1510. S1P4-expressing cells, antagonist mode, reporter read-out; in the data active = inhibition above about 29%;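 note: 0% = wells stimulated with agonist and 100% = vehicle wells without agonist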
NPY-Y2 PAM-ag – human NPY-Y2 potentiation or agonism, primary screen; 0.45% of 220,000 active; cells expressing NPY-Y2, potentiator/agonist read-out; activation, % at 3.6 µM; P49146; in the data active = activation above about 27%;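 note: cells stimulated with NPY near EC25 plus isoproterenol at EC100; 0% = vehicle plus submaximal agonist and 100% = vehicle plus saturating agonist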
NPY1 pot ag – potentiates or activates human NPY-Y1 receptor | activation, % at 3.6 µM | NPY-Y1 expressing cells, potentiator/agonist activation | P25929 | 0.37% of 220,000 active; in the data active = activation above about 33%, passing the limit was not always enough;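 note: cells stimulated with NPY at EC10 then isoproterenol at EC100; 0% = low agonist plus stimulus and 100% = saturating agonist plus stimulus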
NPY-Y2 antag – blocks the human neuropeptide Y Y2 receptor; inhibition, % at 2.7 µM; AID 793; 0.99% of 140,000 active; NPY-Y2 expressing cells, antagonist mode;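 note: 0% = vehicle with agonist challenge and 100% = reference antagonist with challenge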
NPY-Y1 ant conf – human NPY-Y1 antagonism, confirmation; shares compounds with NPY-Y1 antag; AID 1254; HEK293-CNG NPY-Y1, membrane potential fluorescence, cAMP; NPY challenge against isoproterenol-raised cAMP; 21% of 1,200 active; inhibition, % at 3.6 µM; in the data active = inhibition above about 20%;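 note: 0% = vehicle with agonist plus stimulus and 100% = stimulus alone without agonist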
NPY2 antag ctr – counter-screen for NPY-Y1 antagonists: human NPY-Y2 antagonism; shares compounds with NPY-Y1 antag; HEK293 NPY-Y2 CNG membrane potential fluorescence; cells given NPY, then isoproterenol; inhibition, % at 3.6 µM; 28% of 1,200 active; AID 1255;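 note: 0% = DMSO with agonist challenge and 100% = reference antagonist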
The depositor's hits bear a star; / = no result shown. Sampled rows, rich in hits. Any-hit rate of the full collection: about 2.4%. Cut-off read from the data, not from the text of the source, unless noted: active = inhibition above about 17%; inactive = the rest.

SMILES	NPY-Y1 antag	S1P4 ag	S1P4 antag	NPY-Y2 PAM-ag	NPY1 pot ag	NPY-Y2 antag	NPY-Y1 ant conf	NPY2 antag ctr
CCOC(=O)CNC(c1ccccc1)c1cc(Br)ccc1NC(C)=O (configuration not stated)	47*	0	-5	-17	-39	/	5	7
O=C(c1ccc(Cl)cc1[N+](=O)[O-])N1CCc2ccccc2C1	11	1	-14	-1	-20	/	/	/
COC(=O)/C(=N/Nc1ccccc1C)N1CCCc2ccccc21	36*	-1	-4	-20	-19	6	16	13
COc1ccccc1NC(=O)CSc1nc(N)cc(N)n1	2	1	10	19	-3	0	/	/
O=c1oc2ccccc2cc1-c1nc(-c2cccs2)cs1	30*	-2	17	-2	-28	13	11	8
COc1cc(-c2nnc(COc3ccc4ccccc4c3)o2)cc(OC)c1OC	23*	1	-9	10	-8	9	17	14
COc1ccc(N/N=C(\C#N)C(=N)N2CCCCC2)cc1	/	0	3	17	22	/	/	/
CCCCNC(=O)CN1C(=O)NC2(CCCc3ccccc32)C1=O (configuration not stated)	25*	-1	-8	-9	-10	-1	0	0
CCOc1ccccc1CN1CCC(CO)(CCOc2ccccc2)CC1	31*	-2	-7	-32	-49	/	14	17
O=C(O)CCc1ccc(-c2ccc(Br)cc2)o1	23*	0	-5	-11	-30	10	12	13
COc1ccc(OC)c(Nc2cc(-c3ccccc3)nc(N)n2)c1	42*	1	19	-7	-33	7	2	13
Cc1ccc(C(=O)Nc2ccccc2N2CCN(C(=O)C(C)C)CC2)cc1	14	2	-9	4	10	4	/	/
Cc1ccc(-n2c(-c3ccccc3)c[n+]3c2CCc2ccccc2-3)c(C)c1	58*	1	23	9	-24	/	32*	15
Nc1n[nH]c(-c2ccccc2)c1-c1ccccc1	-8	1	5	-5	-1	5	/	/
Cc1cc(C)nc(SCc2ccc(C(=O)N/N=C/c3ccccc3C(=O)O)cc2)n1	30*	-1	4	-22	-15	/	1	1
O=C1C2CC=CCC2C(=O)N1c1ccc(NCCc2ccc(Cl)cc2)c([N+](=O)[O-])c1 (configuration not stated)	2	0	-5	17	5	-4	/	/
Cc1ccc(NC2=NCC(=O)N2Cc2ccc3c(c2)OCO3)c(C)c1	-2	0	-15	4	3	6	/	/
Cc1ccc(Nc2nc(N)nc(-c3oc4ccccc4c3C)n2)cc1	24*	1	2	-30	-19	/	6	30*
Cc1cccc(SCc2noc(C(=O)NCC3CCCO3)c2C(=O)O)c1 (configuration not stated)	17	1	2	-20	-37	10	/	/
Cc1ccc(OCCCSc2ncccn2)cc1C	4	-1	0	19	-16	3	/	/
CS(=O)(=O)c1nc(-c2ccco2)cc(C(F)(F)F)n1	24*	-1	28	-6	-57	8	11	46*
C=CCNS(=O)(=O)c1ccc(OC)c(C)c1	-4	2	-24	10	4	3	/	/
COc1ccc(S(=O)(=O)N2CCC(C(N)=O)CC2)cc1	-1	-1	0	-7	-9	1	/	/
S=c1[nH]nc(-c2cc(-c3ccco3)[nH]n2)n1-c1ccccc1Cl	0	0	-17	1	7	17	/	/
CC(C)c1onc(C(=O)Nc2cccc(Cl)c2)c1[N+](=O)[O-]	3	-1	-8	-7	-2	/	/	/
SMILES	NPY-Y1 antag	S1P4 ag	S1P4 antag	NPY-Y2 PAM-ag	NPY1 pot ag	NPY-Y2 antag	NPY-Y1 ant conf	NPY2 antag ctr
CCCOc1ccc(Cn2c(=O)oc3ccc(C)cc32)cc1OC	32*	-3	8	-29	-42	4	6	8
Cc1ccc(C)c(SCc2noc(C(=O)NCC3CCCO3)c2C(=O)O)c1 (configuration not stated)	21*	-3	20	-20	-26	10	22*	13
CCn1c(=O)cc(SCC(=O)N2CCN(c3ccccc3F)CC2)c2ccccc21	24*	1	-7	-70	3	12	14	12
COc1ccccc1-c1cc(C(F)(F)F)nc(S(=O)(=O)CCCC(=O)N2CCCCC2C)n1 (configuration not stated)	25*	-1	21	-15	-68	0	14	44*
CCCCN(CCCC)Cc1ccc(N)cc1	5	-1	7	9	11	2	/	/
COc1ccc(N(C)S(=O)(=O)c2cccc(C(=O)N(C)Cc3ccc(C)o3)c2)cc1	31*	1	-1	-14	-9	/	7	16
CCN(C)Cc1c(C(=O)N2CCc3ccccc3C2)nc2ccc(Cl)cn12	5	1	-24	-2	-6	/	/	/
C#CCOCCOCCOCCNc1nc(N2CCN(C(=O)[C@H](Cc3ccc(O)cc3)n3cc([C@@H](N)C(C)CC)nn3)CC2)nc(N2CCN(C(=O)[C@H](Cc3cc4ccccc4[nH]3)n3cc([C@@H](N)C(C)CC)nn3)CC2)n1 (some centres not stated)	3	-2	1	2	21	/	/	/
COC(=O)c1ccc(CSc2nc3c(c(=O)n2-c2ccc(F)cc2)SCC3)o1	21*	0	6	-8	3	8	7	5
CCOC(=O)C1(CC2CCCCO2)CCN(Cc2c(C)cc(C)cc2-n2cccn2)CC1 (configuration not stated)	24*	-2	8	-10	-15	/	9	8
CCCn1nc(C(=O)OCC(=O)c2ccc3c(c2)NC(=O)CO3)c2ccccc2c1=O	1	2	-27	-8	-1	3	/	/
COc1ccc(-c2cc(-c3n[nH]c(=S)n3-c3ccccc3Cl)[nH]n2)cc1	42*	-1	-5	-19	-32	/	47*	73*
Cc1cc2ncn(-c3ncnc4scc(-c5ccccc5)c34)c2cc1C	31*	-1	2	-13	-25	15	18	13
CN(C)/N=C/C=C1\CCC/C(=C/c2cccs2)C1=O	/	0	7	-21	-3	/	/	/
